Source: PubChem (several laboratories)
MPTP inh: inhibitors of mitochondrial permeability transition pore; isolated mouse mitochondria, Ca2+ swelling absorbance, 30 min; inhibition, % at 10 µM; actives 1.4% (n = 360,000); AID 602449;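 active = inhibition of 50% or more, scaled per plate between neutral and stimulator controls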;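 note: 0% = DMSO wells given calcium and 100% = 1 mM EGTA wells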
beta cell repl: MIN6 beta-cell proliferation induction; actives 0.29% (n = 330,000); proliferation, % at 10 µM; MIN6 cells proliferation, ATPlite luminescence, 48 h; cells starved in 0.2% serum; 100% = growth in 10% serum; AID 2380;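 active = compounds whose signal lies at least 3.5 SD above the mean of all wells on their plate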;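 note: 0% = DMSO-treated cells in low-serum medium and 100% = 10% serum control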
Exocytosis inh: lytic granule exocytosis inhibition; AID 651702; TALL-104 LAMP-1 surface exposure, flow cytometry; cells stimulated with thapsigargin and PMA; actives 0.66% (n = 360,000); inhibition, % at 10 µM;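 active = inhibition above about 55%, limit read from the data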
UBC13 polyUb: blocks human UBC13 polyubiquitin chain formation; P61088; TR-FRET; inhibition, % at 20 µM; actives 0.47% (n = 330,000); AID 485273; in the data active = inhibition above about 45%, passing the limit was not always enough
iPSC survival up: increases survival of single human iPS cells; hiPSC single-cell survival, ATPlite luminescence; 100% = ROCK inhibitor wells, 0% = DMSO; survival enhancement, % at 20 µM; actives 0.044% (n = 360,000); in the data active = survival enhancement above about 18%;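 note: cells exposed to compounds for 16 hours before the ATP read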
Apaf1 inhib: blocks human Apaf-1 apoptosome activity; inhibition, % at 20 µM; actives 0.71% (n = 330,000); O14727; AID 489030; reconstituted apoptosome caspase-3 activity, DEVD-Rh110 fluorescence; active = inhibition of at least 40% at 20 µM;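 note: plate controls were DMSO wells for no effect and DEVD-CHO caspase inhibitor wells for full effect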
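System: Apoptosome proteins | Medium: Hepes pH 7.5 with detergent and BSA | Also added: Cytochrome c trigger plus (Z-DEVD)2-Rh110 caspase-3 substrate | Incubation: 30 min compound preincubation, 50 min activation, room temperature | Detection: Rhodamine 110 fluorescence at Ex 480/Em 540 nm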
Granule exo CP1: lytic granule exocytosis inhibition. shares compounds with Exocytosis inh. TALL-104 cells, LAMP-1 externalization, flow cytometry; stimulated with PMA plus thapsigargin. inhibition, % at 10 µM. actives 11% (n = 1,500). AID 651954; in the data active = inhibition above about 60%;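 note: 0% = stimulated vehicle wells and 100% = unstimulated wells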
An asterisk follows results filed as active. Shown are actives, neighbours in structure and some others; about 3% of the full set was active somewhere.

CCCCNC(=O)c1c(N)[nH]c(C(=O)c2ccccc2)c1-c1ccccn1 was read as MPTP inh 1, Exocytosis inh 6 and iPSC survival up -1.
CC(C)CCNC(=O)C1CC2Cn3c(nc4cc(Cl)c(Cl)cc43)C2N1C (stereo not drawn) was read as MPTP inh -3, beta cell repl -2, Exocytosis inh 62*, UBC13 polyUb 12, iPSC survival up -2, Apaf1 inhib 2 and Granule exo CP1 -12.
For CN1CCN(C(=O)c2cccc(-c3ccc4nccn4c3)c2)CC1 the results were MPTP inh 0, Exocytosis inh inconclusive and iPSC survival up 0.
For COCCCNC(=O)c1ccccc1N(Cc1ccccc1)S(=O)(=O)c1ccccc1 the results were MPTP inh 0, beta cell repl 1, Exocytosis inh 69*, UBC13 polyUb 2, iPSC survival up -1, Apaf1 inhib 1 and Granule exo CP1 -5.
Screening CC1CCN(c2nc(-c3ccccc3O)nc3ccccc23)CC1 returned MPTP inh 4, beta cell repl -5, Exocytosis inh 59*, UBC13 polyUb 1, iPSC survival up 2, Apaf1 inhib -8 and Granule exo CP1 -15.
`CCOc1cccc(CN2CCCC(N3CCN(c4cccc(Cl)c4)CC3)C2)c1O` (stereo not drawn) gave MPTP inh 2, beta cell repl -4, Exocytosis inh 66*, UBC13 polyUb -8, iPSC survival up -1, Apaf1 inhib 12 and Granule exo CP1 -10.
For Cc1ccnc(NS(=O)(=O)c2cc(-c3cc(C)no3)ccc2C(C)C)c1 the results were MPTP inh 0, beta cell repl -3, Exocytosis inh -3, UBC13 polyUb -7, iPSC survival up 0 and Apaf1 inhib 14.
Screening Cc1cc2oc(=O)cc(CN3CCN(c4ccc(Cl)c(Cl)c4)CC3)c2cc1Cl returned MPTP inh 2, Exocytosis inh 4 and iPSC survival up -1.
Screening Cn1nc(C(C)(C)C)cc1C(=O)N1CCCCC1c1cc(C(=O)NCc2ccc(F)cc2)no1 (stereo not drawn) returned MPTP inh 2, Exocytosis inh 1 and iPSC survival up 0.
For COc1cc(CCC(=O)OCC(=O)NCc2ccc(Cl)cc2)cc(OC)c1OC the results were MPTP inh 0, beta cell repl -1, Exocytosis inh -6, UBC13 polyUb 2, iPSC survival up 0 and Apaf1 inhib 16.
CCCCCN(C(=O)CCC(=O)OCc1cccc(C(F)(F)F)c1)c1c(N)n(CCCC)c(=O)[nH]c1=O was read as MPTP inh 1, beta cell repl -2, Exocytosis inh -3, UBC13 polyUb 2, iPSC survival up 0 and Apaf1 inhib -1.
For CCOC(=O)C1(CCOc2ccccc2)CCN(Cc2cccc(OC)c2O)CC1 the results were MPTP inh 3, beta cell repl -3, Exocytosis inh 69*, UBC13 polyUb 3, iPSC survival up 0, Apaf1 inhib 0 and Granule exo CP1 -9.
`COc1ccccc1NC(=O)c1cc(S(=O)(=O)N2CCc3ccccc32)ccc1F` gave MPTP inh 4, beta cell repl -3, Exocytosis inh 74*, UBC13 polyUb -4, iPSC survival up 0, Apaf1 inhib 2 and Granule exo CP1 -12.
Screening CCN1CCN(c2ccc(S(=O)(=O)N3CCCCC3)cc2NC(=O)/C=C/c2ccc(OC)c(OC)c2)CC1 returned MPTP inh 2, beta cell repl -7, Exocytosis inh 17, UBC13 polyUb -4, iPSC survival up 0 and Apaf1 inhib 21.
`CCOc1cccc(CN2CCCC(C(=O)c3cc(Cl)ccc3OC)C2)c1O` (stereo not drawn) gave MPTP inh 0, beta cell repl -2, Exocytosis inh 80*, UBC13 polyUb 3, iPSC survival up 0, Apaf1 inhib 16 and Granule exo CP1 -9.
Cc1ccc(C)c(N2CCN(CCCNC(=O)Cn3c(=O)c4cccn4c4cccnc43)CC2)c1 was read as MPTP inh 2, beta cell repl -4, Exocytosis inh 75*, UBC13 polyUb 1, iPSC survival up 0, Apaf1 inhib -2 and Granule exo CP1 -12.
`CN(C)c1ccc(C(C(=O)NCc2ccccc2)N(Cc2ccco2)C(=O)c2snc(C(N)=O)c2N)cc1` (stereo not drawn) gave MPTP inh 2, Exocytosis inh 99*, iPSC survival up -1 and Granule exo CP1 2.
CCOC(=O)c1ccc(NC(=S)NCCc2ccccc2)cc1 was read as MPTP inh 2, beta cell repl -7, Exocytosis inh -3, UBC13 polyUb 0, iPSC survival up -4 and Apaf1 inhib 31.
CC1=C(C(=O)N(C(C)C)C(C)C)CC(CC(=O)NCC2CCCCC2)C(=O)N1Cc1ccc(C(C)(C)C)cc1 (stereo not drawn) was read as MPTP inh 0, Exocytosis inh 64*, iPSC survival up -3 and Granule exo CP1 -10.
`Cc1cccc(NC(=O)CSc2nnc(CNC(=O)c3ccco3)o2)c1` gave MPTP inh -1, beta cell repl -3, Exocytosis inh -11, UBC13 polyUb 8, iPSC survival up 0 and Apaf1 inhib -4.
`COc1ccc(CCN2CCCC(CN(C)C(=O)c3cc(C)oc3C)C2)cc1` (stereo not drawn) gave MPTP inh -1, beta cell repl 2, Exocytosis inh 17, UBC13 polyUb 7, iPSC survival up 0 and Apaf1 inhib 12.
CC1=C(C(=O)OCc2ccccc2)C(c2ccc(Cl)cc2Cl)NC(=O)N1CCCC(=O)O (stereo not drawn) was read as MPTP inh 1, beta cell repl -4, Exocytosis inh 75*, UBC13 polyUb -16, iPSC survival up -3, Apaf1 inhib 10 and Granule exo CP1 -5.
Cc1ccccc1N1CCN(C(=O)NCc2cccc(Cl)c2)CC1 was read as MPTP inh 1, beta cell repl -3, Exocytosis inh 86*, UBC13 polyUb -5, iPSC survival up 0, Apaf1 inhib 18 and Granule exo CP1 -4.
Screening C1=C\CCC2(OCCO2)C2(CC/1)OCCO2 returned MPTP inh 0, Exocytosis inh -2 and iPSC survival up 0.
Screening C#CCOCCOCCOCCNc1nc(N2CCN(C(=O)[C@H](CCC(=O)O)n3cc(C(N)CC(C)C)nn3)CC2)nc(N2CCN(C(=O)[C@H](Cc3cc4ccccc4[nH]3)n3cc(C(N)[C@H](C)CC)nn3)CC2)n1 (stereo partly drawn) returned beta cell repl -1, Exocytosis inh -8, UBC13 polyUb 5 and Apaf1 inhib 0.
`N#C/C(=C\c1c(Cl)cccc1Cl)c1nc2ccccc2[nH]1` gave MPTP inh 2, beta cell repl -3, Exocytosis inh 0, UBC13 polyUb 2, iPSC survival up 0 and Apaf1 inhib 13.
